The list is not random: actives were taken first. Their share in the collection is about 2.5%.
SIAE inh: human SIAE inhibition, primary screen; Q9HAT2; 0.69% of 370,000 active; inhibition, % at 9.66 µM; SIAE FP-Rh probe binding, fluorescence polarization;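 active means inhibition above a cutoff: mean of compounds within the control limits plus 3 SD of those, cut at about 17% in these data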;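 further: 0% = plate median of compound wells and 100% = probe without SIAE protein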
mABHD4 FP: inhibits mouse alpha/beta hydrolase domain 4. purified mABHD4, FP-Rh probe fluorescence polarization. inhibition, % at 8.92 µM. 0.54% of 370,000 active. AID 720543. Q8VD66;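 active means inhibition exceeding the mean over every tested compound plus 3 SD, cut at about 30% in these data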;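 further: 0% = plate median of compound wells and 100% = S159A mutant with DMSO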
Target sequence (Q8VD66 whole entry, looked up, the tested form may be a part): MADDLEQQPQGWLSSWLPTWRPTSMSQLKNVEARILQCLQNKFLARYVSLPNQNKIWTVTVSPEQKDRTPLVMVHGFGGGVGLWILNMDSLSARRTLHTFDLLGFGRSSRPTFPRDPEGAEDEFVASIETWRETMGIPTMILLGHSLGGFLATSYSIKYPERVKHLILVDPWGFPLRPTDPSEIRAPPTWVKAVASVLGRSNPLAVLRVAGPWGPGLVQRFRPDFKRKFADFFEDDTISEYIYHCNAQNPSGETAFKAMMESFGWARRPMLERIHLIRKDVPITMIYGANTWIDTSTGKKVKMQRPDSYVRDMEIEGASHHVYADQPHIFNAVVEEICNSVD
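Test system: mABHD4 protein | Buffer or medium: HEPES pH 7.0 buffer, 150 mM NaCl, 0.01% Pluronic F-127 | Probe or stimulus: FP-Rh fluorescent activity-based probe, added after compound pre-incubation | Timing: Pre-incubation 45 min, probe exposure 60 min, at 25 °C | Technique: Fluorescence polarization, excitation 525 nm, emission 598 nm, BODIPY TMR filters | Repeats: Single well per compound (singlicate)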
HTRA1 inh: inhibitors of human serine peptidase HTRA1. inhibition, % at 5.96 µM. recombinant HTRA1, FP-rhodamine activity-based probe, fluorescence polarization. Q92743. 0.5% of 340,000 active. AID 504803; in the data active means inhibition above about 36%;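 further: 0% = enzyme with DMSO and 100% = wells lacking enzyme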
PRMT1 inh: inhibitors of human PRMT1; 1.3% of 370,000 active; recombinant PRMT1, activity-based probe fluorescence polarization; inhibition, % at 2.79 µM;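 active means inhibition above about 21% made by adding two undisclosed values, limit read from the data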
Target sequence (Q99873 whole entry, looked up): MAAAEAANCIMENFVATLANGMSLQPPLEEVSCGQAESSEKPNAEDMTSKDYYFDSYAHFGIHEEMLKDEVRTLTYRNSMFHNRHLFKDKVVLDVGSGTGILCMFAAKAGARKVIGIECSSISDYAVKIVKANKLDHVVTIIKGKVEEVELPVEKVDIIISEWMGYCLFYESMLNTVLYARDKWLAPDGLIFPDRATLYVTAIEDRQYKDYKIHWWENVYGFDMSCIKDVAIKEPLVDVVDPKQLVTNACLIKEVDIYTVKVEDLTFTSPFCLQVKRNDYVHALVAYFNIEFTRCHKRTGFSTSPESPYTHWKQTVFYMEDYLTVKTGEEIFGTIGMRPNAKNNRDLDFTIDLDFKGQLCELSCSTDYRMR
TCR CD3 inh: inhibitors of human TCR-CD3 interaction. TAMRA-labeled TCR probe fluorescence, biochemical. inhibition, % at 9.4 µM. 0.37% of 360,000 active;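 further: recombinant mutant TCR 2C K166C tagged with TAMRA read by polarization; 0% = receptor in buffer alone and 100% = receptor with positive control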
HTRA1 conf: HTRA1 (human) inhibition, confirmation; shares compounds with HTRA1 inh; recombinant HTRA1, FP-rhodamine activity-based probe, fluorescence polarization; inhibition, % at 5.96 µM; 66% of 1,600 active; AID 540248;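 active means mean inhibition over three repeats above a set limit taken from the earlier primary screen, cut at about 37% in these data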;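 further: 0% = HTRA1 with DMSO and 100% = wells lacking HTRA1; inhibitors block probe binding so polarization drops and inhibition rises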
BSA TAMRA ctr: interferes with TAMRA-BSA probe, flagging TCR-CD3 hits. shares compounds with TCR CD3 inh. TAMRA-labeled BSA probe fluorescence counterscreen. inhibition, % at 9.4 µM. 10% of 1,200 active; in the data active means inhibition above about 23%;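 further: 0% = buffer low control and 100% = reference high control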
TCR-CD3 inh conf: TCR-CD3 interaction inhibition, confirmation. shares compounds with TCR CD3 inh. TAMRA-labeled TCR probe fluorescence binding assay. inhibition, % at 9.4 µM. 48% of 1,200 active. AID 652036
PRMT1 inh conf: confirmation of human PRMT1 inhibitors; shares compounds with PRMT1 inh; recombinant His-PRMT1, activity-based probe fluorescence polarization; inhibition, % at 2.79 µM; 42% of 3,300 active;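 active means mean inhibition across replicates above the hit cutoff derived for the earlier primary screen, cut at about 22% in these data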
mABHD4 conf: ABHD4 (mouse) inhibition, FP confirmation | purified mABHD4, FP-Rh probe fluorescence polarization | 55% of 1,800 active | inhibition, % at 8.92 µM | shares compounds with mABHD4 FP;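 active means mean inhibition across replicates above the hit cutoff set in the primary screen, cut at about 30% in these data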;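 further: 0% = wild-type ABHD4 with DMSO and 100% = catalytically dead S159A mutant with DMSO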
* hit, by the source's call; . = no result given; + = active, no number; ! = not active in a repeat. Unless noted, no stated cut-off is given here; in the data, active means inhibition above about 19%; inactive means the rest.

SMILES | SIAE inh | mABHD4 FP | HTRA1 inh | PRMT1 inh | TCR CD3 inh | HTRA1 conf | mABHD4 conf | others
O=C(O)c1ccc(/C=N/NC(=O)c2cc3ccccc3cc2O)cc1 | 13 | 31* | 42* | 7 | 1 | 16 | -6
COc1cc(/C=C2/C(=O)NN(c3ccc(Cl)c(Cl)c3)C2=O)cc([N+](=O)[O-])c1O | -8 | 60* | 38* | 26* | 7 | 42* | 80* | PRMT1 inh conf=16
CC(C)N=c1scc(-c2cccs2)n1/N=C/c1ccc(O)c(O)c1O | 14 | 41* | 57* | 10 | 7 | 65* | 54*
CCCCCCCCCCCCCCCC(O)C[N+](C)(C)CCO (stereo not given) | 1 | 38* | + | -2 | -5 | 66* | 51*
NC1=NC(=O)C(=Cc2ccccc2)S1 | 1 | 7 | 3 | 4 | 0 | . | .
COc1cc(NCCCC(C)N)c2ncccc2c1 (stereo not given) | 44* | 47* | 62* | 4 | 62* | 12 | 27 | BSA TAMRA ctr=22;TCR-CD3 inh conf=14
O=C(Cn1cnc2c(cnn2-c2ccc(F)cc2)c1=O)NCc1ccco1 | -5 | 9 | 3 | -2 | -1 | . | .
Brc1ccc2nc(-c3ccco3)c(CC3CCCCC3)n2c1 | 10 | 15 | . | 12 | 11 | . | .
CC(=O)Nc1ccc(NS(=O)(=O)c2cccc3nonc23)cc1 | 7 | 2 | 6 | -3 | 6 | . | .
c1coc(-c2ccc3nncn3c2)c1 | 12 | 23 | . | 43* | 35* | . | . | BSA TAMRA ctr=-3;TCR-CD3 inh conf=30*;PRMT1 inh conf=39*
O=C1CSC(=S)N1N=Cc1c(O)ccc2ccccc12 | 7 | 45* | 37* | 35* | 17 | 41* | . | PRMT1 inh conf=33*
NC(=NCCCCCCN=C(N)/N=C(\N)Nc1ccc(Cl)cc1)/N=C(\N)Nc1ccc(Cl)cc1 | -8 | 46*! | 42*! | -8 | 3 | 45* | 40*
Cc1cccc(NC(=O)NCc2ccc3c(c2)cc(C)n3C)c1 | 7 | 42* | 40* | 9 | 34* | -7 | -3 | BSA TAMRA ctr=1;TCR-CD3 inh conf=8
Cc1ccc(C)c(/C=C/C(=O)c2ccccc(=O)c2O)c1 | 11 | 38* | 54* | 15 | 11 | 59* | 24
CC(=O)c1c(C(C)=O)c(C)n(-c2cccc([N+](=O)[O-])c2)c1C | -2 | 11 | 1 | -2 | 2 | . | .
CCOC(=O)C1(C)C=C(Nc2ccc(O)cc2)C(=O)N1c1ccc(O)cc1 (stereo not given) | 16 | 76* | 55* | 33* | 40* | 7 | 5 | BSA TAMRA ctr=7;TCR-CD3 inh conf=9
CN=c1scc(-c2ccccc2F)n1/N=C/c1ccc(O)c(O)c1O | 16 | 49* | 72* | 20 | 16 | 77* | 60*
O=C(Nc1ccc(OC(F)F)c(Cl)c1)Nc1ccc2c(c1)OCO2 | 3 | 5 | 12 | 1 | 2 | . | .
CNC(=S)NNC(=O)c1ccc(=O)n(Cc2ccc(Cl)cc2Cl)c1 | -4 | 9 | 1 | 0 | 0 | . | .
O=Cc1cc(N=Nc2ccccc2Cl)ccc1O | 10 | 30* | 38* | 2 | 5 | 54* | 35*
CCCCS(=O)(=O)N1CCCC(C(=O)Oc2ccc(Cl)cc2)C1 (stereo not given) | 0 | 1 | -13 | 0 | 1 | . | .
Cc1cccc(NC(=S)NNC(=O)CCn2cc(C)cn2)c1 | 4 | 6 | -1 | -5 | -1 | . | .
C[C@@H]1C(=O)N2N=Cc3ccccc3[C@H]2N2N=Cc3ccccc3[C@@H]12 | -1 | 4 | . | 2 | . | . | .
CN(C1=C(NC(=O)c2ccc(Cl)cc2)C(=O)c2ccccc2C1=O)c1ccccc1 | 1 | 56* | 73* | 3 | -4 | 65* | 71*
COc1ccc(OC)c(Nc2nc(-c3sc(NC(=O)CC(C)C)nc3C)cs2)c1 | 9 | 35* | 37* | 4 | 5 | 27 | 54*
SMILES | SIAE inh | mABHD4 FP | HTRA1 inh | PRMT1 inh | TCR CD3 inh | HTRA1 conf | mABHD4 conf | others
Oc1c(N=Nc2ccccn2)ccc2ccccc12 | 5 | 35* | 51* | -3 | 7 | 38* | 25
CCCCCCCCCCCCCCCC[N+](C)(C)CC | 0 | 47* | 61* | -4 | 4 | 167* | 60*
CCn1c(SCC(=O)NCCc2ccccc2)nc2sc3c(c2c1=O)CCN(C)C3 | 2 | 1 | -7 | 5 | -1 | . | .
Fc1ccccc1NC(=S)NC1CCCC1 | 1 | 0 | 2 | -3 | 3 | . | .
O=[N+]([O-])c1nccn1CC(O)CCN1CCOCC1 (stereo not given) | 14 | 10 | . | 3 | -2 | . | .
Nc1nc(-c2ccccc2)c(N=Nc2cccc3ccccc23)s1 | 13 | 49* | 76* | -4 | 4 | 80* | 58*
Nc1[nH]c(C(=O)c2ccccc2)c(-c2cccc3ccccc23)c1C(=O)NCc1ccc(F)c(F)c1 | -9 | -1 | . | 0 | -4 | . | .
CC(C)(C)[C@H]1COC(=O)CCCC/C=C\C[C@H](CC(=O)N(CCO)Cc2ccccc2)C(=O)N1 | 11 | 5 | 5 | -5 | 3 | . | .
Nc1[nH]n(-c2ccccc2)c(=O)c1N=Nc1ccc2ncsc2c1 | 13 | 48* | 36* | 23* | -6 | 26 | 65*
CCn1c(C)c(C(C)=O)c(N2CCN(C(c3ccccc3)c3ccccc3)CC2)nc1=S | -5 | 7 | -4 | -1 | 0 | . | .
Cc1ccc(NC(=O)CN2C(=O)NC(C)(CCc3ccccc3)C2=O)cc1 (stereo not given) | 1 | -1 | -9 | -3 | 1 | . | .
CCOC(=O)C1CCN(C2=C(NS(=O)(=O)c3ccc(Br)cc3)C(=O)c3ccccc3C2=O)CC1 | 19* | 45* | 47* | 7 | -9 | 65* | 63*
CO[C@@]1(NC(=O)CSCC#N)C(=O)N2C(C(=O)O)=C(CSc3nnnn3C)CS[C@@H]21 | 7 | -2 | 6 | 10 | -3 | . | .
CC(=O)Nc1ccc(/C=N/NC(=O)c2cc(-c3ccco3)nc3ccccc23)cc1 | -75 | -49 | -26 | 3 | 2 | . | .
CCOc1ccc(CCNC(=O)Cn2nc(C)n3cccc3c2=O)cc1OCC | . | . | -1 | . | . | . | .
CCN1CCN(C2=C(NS(=O)(=O)c3ccccc3)C(=O)c3ccccc3C2=O)CC1 | 11 | 7 | 4 | 7 | 3 | . | .
CN1CCN(C2=C(Cl)C(=O)c3ccccc3C2=O)CC1 | 13 | 37* | 50* | 18 | 15 | 48* | 32*

Screens from PubChem BioAssay.
